Columns and labels:
Cholinesterase = Cholinesterase (Mus musculus, UniProt Q03311); assay: Inhibition of mouse serum BChE after 1 hr by modified Ellman's colorimetric method
Method in brief: (§1)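 Enzyme source was a mouse serum extract. Inhibitor was preincubated with enzyme for 1 h at 37 °C, then butyrylthiocholine was added together with DTNB. Absorbance at 415 nm was read at 2 min intervals. Activity was taken as percent of the DMSO solvent control. Seven concentrations were tested, and IC50 came from nonlinear regression of a sigmoidal dose-response curve.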

Acetylcholinesterase = target: T1, Acetylcholinesterase (Mus musculus, UniProt P21836); assay: Inhibition of mouse brain AChE after 1 hr by modified Ellman's colorimetric method
T1 sequence (P21836 whole entry): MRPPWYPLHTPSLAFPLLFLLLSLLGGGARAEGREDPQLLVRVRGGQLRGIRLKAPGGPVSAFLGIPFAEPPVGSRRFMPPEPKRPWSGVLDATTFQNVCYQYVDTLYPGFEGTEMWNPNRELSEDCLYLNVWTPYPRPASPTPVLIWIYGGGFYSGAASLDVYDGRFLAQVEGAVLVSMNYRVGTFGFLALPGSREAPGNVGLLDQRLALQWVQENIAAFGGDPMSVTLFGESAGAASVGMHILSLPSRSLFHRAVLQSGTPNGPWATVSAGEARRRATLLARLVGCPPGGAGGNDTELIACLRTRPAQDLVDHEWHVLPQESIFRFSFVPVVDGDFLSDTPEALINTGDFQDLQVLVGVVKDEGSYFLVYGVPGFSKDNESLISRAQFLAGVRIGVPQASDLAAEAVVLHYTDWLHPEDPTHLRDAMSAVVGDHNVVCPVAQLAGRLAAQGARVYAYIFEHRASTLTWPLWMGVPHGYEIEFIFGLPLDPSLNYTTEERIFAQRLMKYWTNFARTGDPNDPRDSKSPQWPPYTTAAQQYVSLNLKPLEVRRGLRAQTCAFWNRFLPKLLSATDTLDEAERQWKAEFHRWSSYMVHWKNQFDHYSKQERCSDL
Method in brief: as §1, with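 “brain” for “serum”, “acetylthiocholine” for “butyrylthiocholine”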

Chain of Cholinesterase (Q03311 whole entry): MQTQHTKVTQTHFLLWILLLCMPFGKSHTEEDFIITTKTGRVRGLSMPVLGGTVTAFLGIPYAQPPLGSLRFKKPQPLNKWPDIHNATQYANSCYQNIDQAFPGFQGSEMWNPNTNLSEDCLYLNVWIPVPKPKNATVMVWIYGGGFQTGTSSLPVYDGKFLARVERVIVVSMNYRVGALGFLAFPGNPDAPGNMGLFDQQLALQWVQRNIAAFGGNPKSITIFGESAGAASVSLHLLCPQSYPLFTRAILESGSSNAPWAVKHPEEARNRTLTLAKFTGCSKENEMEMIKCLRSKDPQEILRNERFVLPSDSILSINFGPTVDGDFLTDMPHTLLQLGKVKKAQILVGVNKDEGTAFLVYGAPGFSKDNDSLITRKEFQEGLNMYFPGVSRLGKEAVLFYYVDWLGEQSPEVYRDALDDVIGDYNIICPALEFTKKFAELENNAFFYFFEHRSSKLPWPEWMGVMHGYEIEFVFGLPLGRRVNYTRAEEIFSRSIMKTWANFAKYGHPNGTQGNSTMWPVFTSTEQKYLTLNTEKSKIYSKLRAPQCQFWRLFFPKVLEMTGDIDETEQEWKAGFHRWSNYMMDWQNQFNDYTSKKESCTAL

Compound	IC50 (Cholinesterase)	IC50 (Acetylcholinesterase)
CC(C)c1ccc(NC(=O)Oc2ccc3c(c2)[C@]2(C)CCN(CC(c4ccccc4)c4ccccc4)[C@@H]2N3C)cc1	10000 nM	> 100000 nM
CC(C)c1ccc(NC(=O)Oc2ccc3c(c2)[C@]2(C)CCN(C(Cc4ccccc4)c4ccccc4)[C@@H]2N3C)cc1 (stereo not given in full)	15000 nM	> 100000 nM
CC(C)c1ccc(NC(=O)Oc2ccc3c(c2)[C@]2(C)CCN(CCc4ccc(Cl)cc4)[C@@H]2N3C)cc1	500 nM	> 100000 nM
CC(C)c1ccc(CCN2CC[C@@]3(C)c4cc(OC(=O)Nc5ccc(C(C)C)cc5)ccc4N(C)[C@@H]23)cc1	3300 nM	> 100000 nM
CC(C)c1ccc(NC(=O)Oc2ccc3c(c2)[C@]2(C)CCN(CCc4ccc(Cl)cc4Cl)[C@@H]2N3C)cc1	2600 nM	> 100000 nM
Cc1ccc(CCN2CC[C@@]3(C)c4cc(OC(=O)Nc5ccc(C(C)C)cc5)ccc4N(C)[C@@H]23)c(C)c1	1100 nM	> 100000 nM
CC(C)c1ccc(NC(=O)Oc2ccc3c(c2)[C@]2(C)CCN(CC(C)c4ccccc4)[C@@H]2N3C)cc1 (stereo not given in full)	720 nM	> 100000 nM
CC(C)c1ccc(NC(=O)Oc2ccc3c(c2)[C@]2(C)CCN(CCc4ccccn4)[C@@H]2N3C)cc1	160 nM	4200 nM
CC(C)c1ccc(NC(=O)Oc2ccc3c(c2)[C@]2(C)CCN(CCN4CCCCC4)[C@@H]2N3C)cc1	170 nM	3500 nM
CC(C)c1ccc(NC(=O)Oc2ccc3c(c2)[C@]2(C)CCN(CCc4cccnc4)[C@@H]2N3C)cc1	180 nM	> 100000 nM
CC(C)c1ccc(NC(=O)Oc2ccc3c(c2)[C@]2(C)CCN(CCc4ccncc4)[C@@H]2N3C)cc1	170 nM	23000 nM
CC(C)c1ccc(NC(=O)Oc2ccc3c(c2)[C@]2(C)CCN(CCCCc4ccccc4)[C@@H]2N3C)cc1	550 nM	> 100000 nM
Cc1ccc(CCN2CC[C@@]3(C)c4cc(OC(=O)Nc5ccc(C(C)C)cc5)ccc4N(C)[C@@H]23)cc1	730 nM	> 100000 nM
CC(C)c1ccc(NC(=O)Oc2ccc3c(c2)[C@]2(C)CCN(CCCc4ccccc4)[C@@H]2N3C)cc1	510 nM	> 100000 nM
CC(C)c1ccc(NC(=O)Oc2ccc3c(c2)[C@]2(C)CCN(CCc4ccc(F)cc4)[C@@H]2N3C)cc1	500 nM	> 100000 nM
CC(C)c1ccc(NC(=O)Oc2ccc3c(c2)[C@]2(C)CCN(Cc4ccccc4)[C@@H]2N3C)cc1	510 nM	> 100000 nM
CC(C)c1ccc(NC(=O)Oc2ccc3c(c2)[C@]2(C)CCN(C)[C@@H]2N3C)cc1 [4-ISOPROPYLPHENSERINE]	240 nM	8400 nM
CC(C)c1ccc(NC(=O)Oc2ccc3c(c2)[C@]2(C)CCN(CCc4ccccc4)[C@@H]2N3C)cc1 [PHENETHYLCYMSERINE]		> 100000 nM

From ChEMBL document CHEMBL1154935, “Design, synthesis, evaluation and QSAR analysis of N(1)-substituted norcymserine derivatives as selective butyrylcholinesterase inhibitors” (Bioorg Med Chem Lett, 2010)
